Source: publication PMC6051889 (ACS chemical neuroscience, 2018)

How the values were obtained:
[1] = IV doses 30–60 mg/kg, within 5 min, Male CD1 mice; cited from earlier work
[2] = Plasma stability, mouse plasma
[3] = Plasma pharmacokinetics in mice; type: in vivo; settings: BALB/c mouse, IV
Method in brief: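 Balb/c mice received a single IV or oral-gavage dose, with low-dose isoflurane restraint for gavage. Each mouse gave one time point: 3 mice per point, 10 time points. Blood was taken by cardiac puncture under deep isoflurane anaesthesia, and plasma was assayed for parent compound by validated LC-MS/MS.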

For [D-Pen^2,D-Pen^5]-enkephalin [DPDPE], the “in vivo antinociceptive activity (hotplate)” value [1] is given as “demonstrated in vivo antinociceptive activity”.
For `CC(C)C[C@H](NC(=O)[C@H](Cc1ccccc1)NC(=O)CNC(=O)CNC(=O)[C@@H](N)Cc1ccc(O)cc1)C(=O)O` [Compound 1, Leu-enkephalin], the microsomal degradation (Microsomal stability; in the absence of NADPH) was “slowly degraded”, the material metabolized (Microsomal stability; mouse, rat and human NADPH-charged microsomes, 2 h, 0.50 μM) was 38–50% and the remaining at 4 h, 50 μM [2] was greater than 90%. For the same compound, the “time until completely consumed in plasma” value [3] was no more than 5 min.
